# CHO parental Ca: ATP-evoked calcium signal inhibitors, parental CHO, primary screen, counter-screen for OX1R antagonist project, cell-based, fluorescence, Fluo-8 calcium dye; parental CHO-K1, ATP-induced calcium, Fluo-8 fluorescence; inhibition, % at 5.6 µM; 330,000 tested, 0.63% active;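 active = inhibition above that plate's mean sample inhibition plus 3 SD, cut at about 26% in these data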;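 also: 0% = ATP-challenged DMSO wells and 100% = DMSO wells without ATP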
#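 Test system: parental CHO cells; detection: calcium-sensitive Fluo-8 fluorescence; evaluation: percent inhibition of calcium signal; also added: ATP as calcium-mobilizing challenge; repeats: one well per compound; control set: ATP-challenged DMSO wells low, unchallenged DMSO wells high; compound: single nominal dose of 5.6 µM per compound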
# GPR7 antagonist: GPR7 receptor antagonists, primary screen, cell-based, fluorescence, single concentration | Neuropeptides B/W receptor type 1 (Homo sapiens), P48145 | GPR7-expressing cells, fluorescence antagonist assay | inhibition, % at 4.4 µM | 290,000 tested, 1.1% active | AID 1861, 2009; in the data active = inhibition above about 16%, passing the limit was not always enough;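 also: cells stimulated with the agonist NPW; 0% = agonist with vehicle and 100% = vehicle without agonist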
# Target sequence (P48145 whole entry, looked up): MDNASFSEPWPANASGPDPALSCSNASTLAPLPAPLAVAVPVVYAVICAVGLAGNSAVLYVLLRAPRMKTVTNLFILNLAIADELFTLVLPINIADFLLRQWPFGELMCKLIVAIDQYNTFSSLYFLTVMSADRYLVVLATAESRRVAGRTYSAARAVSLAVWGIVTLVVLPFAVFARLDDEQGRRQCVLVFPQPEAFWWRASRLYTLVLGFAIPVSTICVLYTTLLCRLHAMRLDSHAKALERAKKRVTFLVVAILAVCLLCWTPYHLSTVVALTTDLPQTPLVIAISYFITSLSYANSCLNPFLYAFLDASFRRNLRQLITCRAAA
# TAAR1 antag: human TAAR1 antagonists, primary screen, Fluo-8 calcium fluorescence, CHO RD-HGA16 cells; Trace amine-associated receptor 1 (Homo sapiens), Q96RJ0; antagonist; inhibition, % at 3 µM; 360,000 tested, 1.5% active; AID 624466, 2012;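 active = inhibition above a per-plate cutoff, the mean inhibition of test compounds on that plate plus 3 SD, cut at about 49% in these data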;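 also: 0% = DMSO plus EC80 beta-PEA response and 100% = DMSO alone without agonist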
# Target sequence (Q96RJ0 whole entry, looked up): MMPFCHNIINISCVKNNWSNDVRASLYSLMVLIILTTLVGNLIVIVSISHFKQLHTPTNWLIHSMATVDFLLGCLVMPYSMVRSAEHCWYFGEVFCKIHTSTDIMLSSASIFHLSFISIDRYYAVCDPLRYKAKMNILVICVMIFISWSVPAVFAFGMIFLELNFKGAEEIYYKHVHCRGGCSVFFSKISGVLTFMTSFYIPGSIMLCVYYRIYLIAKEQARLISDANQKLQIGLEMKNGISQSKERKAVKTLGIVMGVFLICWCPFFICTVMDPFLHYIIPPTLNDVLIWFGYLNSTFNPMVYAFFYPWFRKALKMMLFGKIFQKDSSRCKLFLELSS
#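 System: CHO RD-HGA16 cells bearing hTAAR1. Reagent: EC80 β-phenethylamine stimulus. Schedule: seeding 17-24 h prior, 75-min 37 °C, 30-min RT dye loading. Signal: Fluo-8 intracellular calcium dye fluorescence, real-time kinetic reads. Read-out: % inhibition from peak post-agonist over basal fluorescence ratio. Benchmarks: vehicle wells and EC80 agonist wells. Replicates: n of 1.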
# OX1R antag-1: antagonists of human orexin 1 receptor (OX1R) | Orexin/Hypocretin receptor type 1 (Homo sapiens), O43613 | OX1R-expressing cells, FRET antagonist read-out | inhibition, % at 6.6 µM | 330,000 tested, 1.8% active | AID 485270, 2010; in the data active = inhibition mostly above about 38%, no sharp cut-off; inactive = mostly below about 40%;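 also: 0% = agonist challenge alone and 100% = reference antagonist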
# TAAR1 ag: human TAAR1 agonists, primary screen, Fluo-8 calcium fluorescence, CHO RD-HGA16 cells; Trace amine-associated receptor 1 (Homo sapiens), Q96RJ0; activation, % at 3 µM; vehicle wells 0%, saturating PEA agonist 100%; AID 624467, 2012; 360,000 tested, 0.99% active;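 active = activation above the mean activation of all test compounds in the run plus 3 SD, cut at about 38% in these data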
#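 Benchmarks: low control DMSO, high control PEA (EC100); System: CHO RD-HGA16 cells carrying human TAAR1 plus Gα16; Detection: Fluo-8 fluorescence, 5 s baseline then 140 s kinetic read; Schedule: 17-24 h plating, Fluo-8 75 min 37 °C, 30 min RT; Read-out basis: % activation from peak over basal fluorescence ratio, DMSO-to-PEA scaled.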
# OX1R antag-2: OX1R (HCRTR1) antagonists, primary screen, fluorescence, CHO/OX1R cells, Fluo-8 calcium, orexin A. Orexin/Hypocretin receptor type 1 (Homo sapiens), O43613. Fluo-8 calcium fluorescence. inhibition, % at 5 µM. 330,000 tested, 0.43% active. AID 434989, 2010;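 active = inhibition above its plate's threshold, mean inhibition of all tested compounds on the plate plus 3 SD, cut at about 37% in these data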;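 also: 0% = orexin A challenge wells and 100% = SB-334867-A antagonist wells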
# An asterisk follows results filed as active; . = not tested or not shown. This is a sample that favours compounds with a hit; in the whole collection about 4.6% have one here.
SMILES,CHO parental Ca,GPR7 antagonist,TAAR1 antag,OX1R antag-1,TAAR1 ag,OX1R antag-2
CCOC(=O)Cn1cnc2scc(-c3ccc(C)cc3)c2c1=O,-12,-14,-4,13,1,-23
CCOC(=O)c1cnc(-c2ccccc2)nc1Oc1ccc(Cl)c(Cl)c1,-4,19*,1,7,10,-7
COc1cccc(-c2cc(C(=O)Nc3cccc(O)c3)no2)c1,-6,-11,34,71*,8,15
CCOc1ccccc1N1CCN(C(=O)CSc2ccc3c(c2)OCCO3)CC1,-27,.,51*,2,15,-12
O=C(CN1C(=O)c2ccc([N+](=O)[O-])cc2C1=O)Nc1nccs1,-13,3,-15,22,5,-8
COC(=O)c1ccc(C)c(NC(=O)c2c(-c3ccccc3)noc2C)c1,-12,-6,8,38*,1,10
CN(NS(=O)(=O)c1ccccc1)c1nc2ccccc2nc1C(F)(F)F,-15,-4,-10,42,6,-3
O=C(N/N=C/c1ccc2c(c1)OCO2)c1ccc(COc2cccc3cccnc23)cc1,-10,-12,49*,29,15,-22
COc1cccc(-c2cnc3c(NC=O)cc(-c4cccc(NC(C)=O)c4)cn23)c1,.,.,55*,.,9,.
FC(F)Oc1ccc(NC(=S)NC2CCCCCCC2)cc1,37*,-2,8,29,3,24
CCOc1ncccc1C(=O)Nc1ccc(OC)c(S(=O)(=O)N2CCCCC2)c1,-1,-2,-19,13,3,-32
Cc1c(C(=O)N2CCN(CCc3ccccn3)CC2)oc2ccc(Cl)cc12,-31,-6,-2,3,-1,-37
O=C(O)C1CCCC[C@H]1C(=O)Nc1ncc([N+](=O)[O-])s1 (some centres undefined),-7,.,6,66*,2,-9
Oc1c(Cl)cc(Cl)cc1Sc1cc(Cl)cc(Cl)c1O,101*,2,.,60*,.,73*
O=C(NCc1ccccc1)N1CCN(c2ccc(F)cc2)CC1,-1,-11,-9,18,2,-18
C/C(=N\NC(=O)C1CC1)c1ccc(N2CCOCC2)cc1,16,17*,-2,16,1,0
CC(C)OC(=O)CSc1nnc(SCc2cccc3ccccc23)s1,5,0,31,26,6,-18
Cc1ccc(Cc2c(-c3cccc(Br)c3)nc3c(Cl)cc(C(F)(F)F)cn23)cc1,.,.,-14,.,0,.
O=C(O)c1ccc(C(=O)c2ccc3c(c2)C(=O)N(Cc2ccco2)C3=O)cc1,4,0,7,50*,-1,-14
CN1CCN(Cc2c(O)ccc3occ(C(=O)c4ccccc4)c23)CC1,-19,-2,2,25,5,-30
Cn1cccc1/C=N/NC(=O)c1sc2ccccc2c1Cl,-25,-13,-8,74*,2,5
NS(=O)(=O)c1ccc(CCNC(=O)CCCCCn2c(=S)[nH]c3ccc(Br)cc3c2=O)cc1,6,17*,60*,19,25,-18
COc1ccc(C2CC(C)(c3ccc(OC)cc3OC)Nc3ccccc3N2)c(OC)c1 (centres undefined),71*,13,-4,41,0,38*
Cc1ccc(C)c(N2CCN(C(=O)Cc3c(C(=O)O)[nH]c4ccc(Cl)cc34)CC2)c1,-2,-10,-24,5,2,-1
CCSc1nnc([C@H](Cc2ccccc2)NC(=O)OC(C)(C)C)o1,-19,-10,6,14,5,-31
SMILES,CHO parental Ca,GPR7 antagonist,TAAR1 antag,OX1R antag-1,TAAR1 ag,OX1R antag-2
CC(C)OC(=O)CSc1nnc(-c2ccc([N+](=O)[O-])cc2)o1,-9,-16,-2,65*,5,-16
O=[N+]([O-])c1ccc(/C=[N+](\[O-])CCO)o1,-7,-5,-4,47*,0,-14
O=C(CCc1nc(-c2cccs2)no1)Nc1cnc2ccccc2c1,-7,-2,-15,18,42*,0
COc1ccc(S(=O)(=O)N2CCCC2=O)cc1N(C)S(C)(=O)=O,.,-11,-11,.,3,.
O=C(CN1C(=O)c2ccccc2C1=O)N1CCN(S(=O)(=O)c2ccccc2)CC1,-13,-10,-9,10,3,-1
O=C(COC(=O)Cc1ccc(S(=O)(=O)N2CCOCC2)s1)Nc1ccc(F)cc1F,-4,.,11,-3,4,-8
NC(=S)N1OC[C@@H]2COc3ccc4ccccc4c3[C@@H]21,0,16*,13,8,4,13
O=C(/C=C/c1ccccc1)N1CCC(c2ccccc2)C1 (centres undefined),-10,-2,0,4,-1,-18
CSc1ccc(C2c3[nH]c4ccccc4c3CCN2C(=O)c2ccnn2C)cc1 (centres undefined),-1,17,49*,19,14,-24
CCOC(=O)C1=C[C@@H](C(C)(C)C)N(S(=O)(=O)c2ccc(C)cc2)[C@H]1c1ccc(F)cc1,.,.,11,.,-1,.
O=C(NCCC1=CCCCC1)c1cc(COc2c(F)cccc2F)on1,-24,0,-17,6,8,-26
O=C(/C=C/c1ccccc1Cl)Nc1cccc(O)c1,-16,22*,-1,34,29,-31
O=C1CN(S(=O)(=O)c2ccc(F)cc2)CC(=O)N1CCc1ccccc1,.,1,.,.,.,.
O=C(NNC(=O)c1ccccc1Cl)c1ccccc1Cl,-16,-13,-1,4,2,-8
COc1ccc(CCN(C)C(=O)CN2C(=O)NC3(CCCc4ccccc43)C2=O)cc1OC (centres undefined),-21,.,-7,21,1,-12
Cc1ccc(C(=O)NCC(=O)NCC(=O)OCc2ccc(Oc3ccc([N+](=O)[O-])cc3)cc2)cc1,46*,2,39,49,5,59*
CCOc1cc(-c2nc3ccccn3c2NCC2CCCO2)ccc1O (centres undefined),2,14,57*,9,24,-12
CC(=O)Nc1cccc(-c2ccnc3c2CC(C)(C(=O)NCc2ccc(N(C)C)cc2)O3)c1 (centres undefined),.,.,-23,.,1,.
COc1cc(S(=O)(=O)NCc2ccncc2)ccc1Br,31*,3,5,8,2,11
CC(C)C(NS(=O)(=O)c1ccc2c(c1)OCCCO2)C(=O)O (centres undefined),-2,-1,11,10,0,10
CCOc1ccccc1NC(=O)CSc1nnc(-c2ccccc2Cl)n1Cc1ccco1,-1,16,-24,69*,9,-20
COc1ccc(-c2cnnc(N/N=C/c3ccc(O)c(O)c3)n2)cc1,0,7,12,75*,1,-8
